Measured values taken from ChEMBL document CHEMBL1137262, “Design and synthesis of APTCs (aminopyrrolidinetricarboxylic acids): identification of a new group III metabotropic glutamate receptor selective agonist” (Bioorg Med Chem Lett, 2006).

Experiments:
Format in all cases: functional, cell-based
[1] = target: Metabotropic glutamate receptor 2 (Rattus norvegicus, UniProt P31421); assay: Activity at rat mGluR2 receptor measured as intracellular calcium concentration in HEK293 cells
Outline: (§1)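 HEK293 cells were transfected with the indicated receptor, seeded on polyornithine-coated plates and cultured 24 h. Fluorescence (ex 485/em 525 nm) was read every 1.5 s for 60 s after compound addition. Agonism was scored versus basal signal. Dose–response curves were fitted; means of three experiments in triplicate.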

[2] = target: Metabotropic glutamate receptor 4 (Rattus norvegicus, UniProt P31423); assay: (§2) Activity at rat mGluR4 receptor measured as intracellular calcium concentration in HEK293 cells; outline: as §1
Chain of Metabotropic glutamate receptor 4 (P31423 whole entry): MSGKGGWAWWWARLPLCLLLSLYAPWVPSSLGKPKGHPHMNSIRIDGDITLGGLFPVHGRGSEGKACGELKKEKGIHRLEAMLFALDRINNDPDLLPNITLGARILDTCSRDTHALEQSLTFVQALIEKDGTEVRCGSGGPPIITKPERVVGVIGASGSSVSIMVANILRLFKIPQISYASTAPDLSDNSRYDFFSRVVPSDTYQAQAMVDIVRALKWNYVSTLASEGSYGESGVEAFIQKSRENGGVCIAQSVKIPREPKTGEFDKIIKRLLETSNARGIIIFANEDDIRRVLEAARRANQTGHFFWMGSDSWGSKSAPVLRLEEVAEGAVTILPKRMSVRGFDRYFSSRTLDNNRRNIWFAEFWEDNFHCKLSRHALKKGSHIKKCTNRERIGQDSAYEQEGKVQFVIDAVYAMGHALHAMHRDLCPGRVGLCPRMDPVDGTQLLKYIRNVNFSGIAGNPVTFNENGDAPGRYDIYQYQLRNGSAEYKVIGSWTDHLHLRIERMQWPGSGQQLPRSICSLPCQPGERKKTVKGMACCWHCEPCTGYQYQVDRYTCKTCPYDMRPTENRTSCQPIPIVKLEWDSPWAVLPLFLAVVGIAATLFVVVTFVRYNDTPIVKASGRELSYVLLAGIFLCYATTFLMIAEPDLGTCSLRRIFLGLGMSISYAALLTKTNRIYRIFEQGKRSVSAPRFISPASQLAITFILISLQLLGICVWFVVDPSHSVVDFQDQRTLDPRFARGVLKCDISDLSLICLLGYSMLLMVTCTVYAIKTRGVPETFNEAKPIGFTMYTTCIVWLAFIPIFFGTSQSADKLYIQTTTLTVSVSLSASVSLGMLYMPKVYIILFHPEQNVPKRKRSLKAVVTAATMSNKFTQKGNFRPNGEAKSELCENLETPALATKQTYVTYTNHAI

[3] = target: Metabotropic glutamate receptor 5 (Rattus norvegicus, UniProt P31424); assay: Activity at rat mGluR5 receptor measured as intracellular calcium concentration in HEK293 cells; outline: as §1
Chain of Metabotropic glutamate receptor 5 (P31424 whole entry): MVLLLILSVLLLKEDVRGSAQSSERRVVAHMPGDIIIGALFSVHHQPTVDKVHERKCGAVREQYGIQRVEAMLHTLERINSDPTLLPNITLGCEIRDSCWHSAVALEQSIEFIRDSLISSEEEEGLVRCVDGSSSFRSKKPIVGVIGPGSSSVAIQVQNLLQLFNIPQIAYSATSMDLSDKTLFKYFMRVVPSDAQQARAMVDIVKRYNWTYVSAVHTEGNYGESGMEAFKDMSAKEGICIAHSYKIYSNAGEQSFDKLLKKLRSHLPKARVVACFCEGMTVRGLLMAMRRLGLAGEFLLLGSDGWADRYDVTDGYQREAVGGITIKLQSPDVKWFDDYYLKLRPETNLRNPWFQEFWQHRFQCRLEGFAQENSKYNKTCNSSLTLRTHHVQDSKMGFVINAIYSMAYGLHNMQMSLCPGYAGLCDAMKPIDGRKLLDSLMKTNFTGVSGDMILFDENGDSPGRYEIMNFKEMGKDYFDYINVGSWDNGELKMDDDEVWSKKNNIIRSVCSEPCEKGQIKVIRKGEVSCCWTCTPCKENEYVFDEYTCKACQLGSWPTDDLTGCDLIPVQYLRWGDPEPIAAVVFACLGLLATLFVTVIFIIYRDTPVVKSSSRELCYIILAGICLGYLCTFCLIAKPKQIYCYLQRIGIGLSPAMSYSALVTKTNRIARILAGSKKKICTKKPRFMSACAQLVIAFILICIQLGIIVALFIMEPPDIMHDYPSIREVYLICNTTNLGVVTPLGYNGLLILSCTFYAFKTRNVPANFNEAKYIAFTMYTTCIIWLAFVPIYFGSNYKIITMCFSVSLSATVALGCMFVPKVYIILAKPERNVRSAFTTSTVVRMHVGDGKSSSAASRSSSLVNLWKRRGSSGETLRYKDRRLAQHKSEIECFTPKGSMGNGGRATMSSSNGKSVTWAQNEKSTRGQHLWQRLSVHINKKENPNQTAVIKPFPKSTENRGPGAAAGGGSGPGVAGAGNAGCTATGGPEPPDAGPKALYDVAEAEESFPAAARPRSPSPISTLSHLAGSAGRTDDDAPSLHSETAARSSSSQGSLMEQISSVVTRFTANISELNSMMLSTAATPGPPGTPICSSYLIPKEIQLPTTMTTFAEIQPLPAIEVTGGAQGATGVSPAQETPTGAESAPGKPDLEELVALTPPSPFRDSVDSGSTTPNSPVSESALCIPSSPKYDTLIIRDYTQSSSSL

[4] = target: Metabotropic glutamate receptor 6 (Rattus norvegicus, UniProt P35349); assay: Activity at rat mGluR6 receptor measured as intracellular calcium concentration in HEK293 cells; outline: as §1
Chain of Metabotropic glutamate receptor 6 (P35349 whole entry): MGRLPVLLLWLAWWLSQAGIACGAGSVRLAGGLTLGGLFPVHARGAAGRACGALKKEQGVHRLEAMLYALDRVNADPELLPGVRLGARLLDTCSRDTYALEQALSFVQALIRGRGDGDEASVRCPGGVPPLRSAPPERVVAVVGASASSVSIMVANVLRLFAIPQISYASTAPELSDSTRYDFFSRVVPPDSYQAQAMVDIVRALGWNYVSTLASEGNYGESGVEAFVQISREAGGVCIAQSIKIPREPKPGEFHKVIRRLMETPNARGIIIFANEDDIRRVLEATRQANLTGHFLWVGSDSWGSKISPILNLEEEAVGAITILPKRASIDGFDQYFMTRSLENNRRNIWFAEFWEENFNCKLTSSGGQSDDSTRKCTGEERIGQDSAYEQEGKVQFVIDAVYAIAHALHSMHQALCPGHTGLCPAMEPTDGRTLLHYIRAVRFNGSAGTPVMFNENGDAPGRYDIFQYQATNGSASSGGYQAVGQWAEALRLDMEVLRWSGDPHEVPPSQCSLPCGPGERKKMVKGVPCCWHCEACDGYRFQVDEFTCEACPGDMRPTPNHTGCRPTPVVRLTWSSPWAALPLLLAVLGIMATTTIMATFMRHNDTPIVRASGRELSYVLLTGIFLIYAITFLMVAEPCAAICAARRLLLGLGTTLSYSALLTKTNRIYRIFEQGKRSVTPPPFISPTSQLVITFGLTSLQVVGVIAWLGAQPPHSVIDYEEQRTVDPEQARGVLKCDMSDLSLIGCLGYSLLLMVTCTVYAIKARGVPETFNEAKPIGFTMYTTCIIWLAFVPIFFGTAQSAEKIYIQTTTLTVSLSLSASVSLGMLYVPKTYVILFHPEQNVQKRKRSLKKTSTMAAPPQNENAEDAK

[5] = target: Metabotropic glutamate receptor 7 (Rattus norvegicus, UniProt P35400); assay: Activity at rat mGluR7 receptor measured as intracellular calcium concentration in HEK293 cells; outline: as §1
[6] = target: Metabotropic glutamate receptor 8 (Rattus norvegicus, UniProt P70579); assay: (§3) Activity at rat mGluR8 receptor measured as intracellular calcium concentration in HEK293 cells; outline: as §1
Chain of Metabotropic glutamate receptor 8 (P70579 whole entry): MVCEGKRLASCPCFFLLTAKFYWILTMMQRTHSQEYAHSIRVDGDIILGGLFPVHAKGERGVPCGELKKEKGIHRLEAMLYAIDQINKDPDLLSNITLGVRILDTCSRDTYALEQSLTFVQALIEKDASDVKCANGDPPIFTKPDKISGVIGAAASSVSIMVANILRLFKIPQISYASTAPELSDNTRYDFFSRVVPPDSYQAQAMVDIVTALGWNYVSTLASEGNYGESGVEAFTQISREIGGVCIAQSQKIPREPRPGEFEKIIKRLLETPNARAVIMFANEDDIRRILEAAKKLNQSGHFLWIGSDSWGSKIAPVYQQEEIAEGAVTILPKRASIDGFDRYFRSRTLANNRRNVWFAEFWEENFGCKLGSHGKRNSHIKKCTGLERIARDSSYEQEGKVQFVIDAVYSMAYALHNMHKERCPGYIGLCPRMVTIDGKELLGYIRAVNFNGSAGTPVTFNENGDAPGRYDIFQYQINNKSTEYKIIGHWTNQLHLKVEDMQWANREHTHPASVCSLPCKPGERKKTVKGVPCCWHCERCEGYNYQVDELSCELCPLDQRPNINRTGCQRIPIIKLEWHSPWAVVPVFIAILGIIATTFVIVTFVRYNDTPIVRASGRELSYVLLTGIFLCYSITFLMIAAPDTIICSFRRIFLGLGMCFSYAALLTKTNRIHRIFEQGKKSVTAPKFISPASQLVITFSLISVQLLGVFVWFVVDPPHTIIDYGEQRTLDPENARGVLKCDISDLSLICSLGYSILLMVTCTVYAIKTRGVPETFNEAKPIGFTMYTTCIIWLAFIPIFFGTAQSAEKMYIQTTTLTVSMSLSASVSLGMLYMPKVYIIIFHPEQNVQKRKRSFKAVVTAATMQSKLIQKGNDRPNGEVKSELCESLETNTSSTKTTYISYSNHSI

[7] = target: Metabotropic glutamate receptor 4 (Rattus norvegicus) (UniProt P31423); assay: Activity at rat mGluR4 receptor measured as intracellular calcium concentration in HEK293 cells relative to glutamate
Chain of Metabotropic glutamate receptor 4 (Rattus norvegicus) (P31423 whole entry): as the sequence (P31423 whole entry) above

[8] = target: Metabotropic glutamate receptor 8 (Rattus norvegicus) (UniProt P70579); assay: Activity at rat mGluR8 receptor measured as intracellular calcium concentration in HEK293 cells relative to glutamate
Chain of Metabotropic glutamate receptor 8 (Rattus norvegicus) (P70579 whole entry): as the sequence (P70579 whole entry) above

[9] = target: Metabotropic glutamate receptor 4 (Rattus norvegicus) (UniProt P31423); assay: Activity against rat mGluR4 receptor measured as intracellular calcium concentration in HEK293 cells at 450 uM; details: filed as agonist
[10] = target: Metabotropic glutamate receptor 8 (Rattus norvegicus) (UniProt P70579); assay: as §3; details: filed as partial agonist; outline: as §1
[11] = target: Metabotropic glutamate receptor 4 (Rattus norvegicus) (UniProt P31423); assay: as §2; details: filed as agonist; outline: as §1
[12] = target: Metabotropic glutamate receptor 1 (Rattus norvegicus, UniProt P23385); assay: Activity at rat mGluR1 receptor measured as intracellular calcium concentration in HEK293 cells; outline: as §1

Chain of Metabotropic glutamate receptor 2 (P31421 whole entry): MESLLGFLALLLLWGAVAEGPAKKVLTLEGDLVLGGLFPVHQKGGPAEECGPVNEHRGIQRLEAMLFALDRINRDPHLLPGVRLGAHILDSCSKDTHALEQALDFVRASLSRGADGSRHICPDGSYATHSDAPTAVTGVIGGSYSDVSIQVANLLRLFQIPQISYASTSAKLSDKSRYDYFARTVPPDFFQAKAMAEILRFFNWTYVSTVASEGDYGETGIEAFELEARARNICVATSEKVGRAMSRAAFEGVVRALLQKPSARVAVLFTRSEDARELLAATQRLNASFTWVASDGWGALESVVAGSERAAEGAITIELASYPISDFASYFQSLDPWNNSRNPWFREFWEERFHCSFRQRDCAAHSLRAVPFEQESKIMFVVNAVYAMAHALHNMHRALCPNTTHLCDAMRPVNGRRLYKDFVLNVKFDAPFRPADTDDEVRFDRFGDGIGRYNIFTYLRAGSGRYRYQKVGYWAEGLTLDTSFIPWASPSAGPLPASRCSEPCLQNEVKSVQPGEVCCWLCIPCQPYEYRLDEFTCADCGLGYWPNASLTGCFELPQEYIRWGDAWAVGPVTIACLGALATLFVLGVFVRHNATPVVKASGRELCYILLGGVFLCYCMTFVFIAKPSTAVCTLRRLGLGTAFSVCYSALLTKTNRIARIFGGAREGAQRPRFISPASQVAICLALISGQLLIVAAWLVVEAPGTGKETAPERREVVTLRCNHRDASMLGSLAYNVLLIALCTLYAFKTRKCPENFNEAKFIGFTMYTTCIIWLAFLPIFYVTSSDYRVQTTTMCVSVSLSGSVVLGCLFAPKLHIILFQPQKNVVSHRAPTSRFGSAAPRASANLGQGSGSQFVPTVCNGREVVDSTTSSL

EC50 [1]	EC50 [2]	EC50 [3]	EC50 [4]	EC50 [5]	EC50 [6]	Emax [7]	Emax [8]	Activity [9]	Activity [10]	Activity [11]	EC50 [12]	Compound
> 1000 µM	7.2 µM	> 1000 µM	18.4 µM	1200 µM	10.1 µM							N[C@@]1(C(=O)O)C[C@H](C(=O)O)[C@H](C(=O)O)C1
> 5000 µM	48.3 µM	> 5000 µM	378 µM		56.2 µM	75%	36%	Agonist	Partial agonist	Agonist	> 5000 µM	N[C@@]1(C(=O)O)C[C@@H](C(=O)O)N(C(=O)/C=C/C(=O)O)C1
